Activity calls are given as the source filed them. No cut-off for these calls is given here.
What was measured:
[1] = organism: Rattus norvegicus; experiment: Inhibition of glucose-stimulated insulin secretion in dispersed rat pancreatic islets at 10 uM incubated for 2 hrs by ELISA; format: functional
In short: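 Dispersed islets from male Sprague Dawley rats (collagenase digestion, Histopaque purification, Accutase dispersal, cultured up to 4 days). Pre-incubated 1 h in Krebs-Ringer with 5.6 mM glucose, then 2 h at 37 °C with 15 mM glucose, ±10 nM GLP1(9-36)NH2, ±compound 10 µM, DMSO vehicle; insulin by HTRF ELISA as % of total, n-fold vs control; N≥9.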

[2] = biological target: T1, Solute carrier organic anion transporter family member 1B1 (Homo sapiens, UniProt Q9Y6L6); experiment: Substrate activity at human OATP1B1 expressed in HEK293 cells assessed as increase in compound uptake at 1 uM LC-MS/MS analysis; format: ADME, cell-based; conditions: hek293, 1 µM, TDE = time-dependent effect
T1 sequence (Q9Y6L6 whole entry): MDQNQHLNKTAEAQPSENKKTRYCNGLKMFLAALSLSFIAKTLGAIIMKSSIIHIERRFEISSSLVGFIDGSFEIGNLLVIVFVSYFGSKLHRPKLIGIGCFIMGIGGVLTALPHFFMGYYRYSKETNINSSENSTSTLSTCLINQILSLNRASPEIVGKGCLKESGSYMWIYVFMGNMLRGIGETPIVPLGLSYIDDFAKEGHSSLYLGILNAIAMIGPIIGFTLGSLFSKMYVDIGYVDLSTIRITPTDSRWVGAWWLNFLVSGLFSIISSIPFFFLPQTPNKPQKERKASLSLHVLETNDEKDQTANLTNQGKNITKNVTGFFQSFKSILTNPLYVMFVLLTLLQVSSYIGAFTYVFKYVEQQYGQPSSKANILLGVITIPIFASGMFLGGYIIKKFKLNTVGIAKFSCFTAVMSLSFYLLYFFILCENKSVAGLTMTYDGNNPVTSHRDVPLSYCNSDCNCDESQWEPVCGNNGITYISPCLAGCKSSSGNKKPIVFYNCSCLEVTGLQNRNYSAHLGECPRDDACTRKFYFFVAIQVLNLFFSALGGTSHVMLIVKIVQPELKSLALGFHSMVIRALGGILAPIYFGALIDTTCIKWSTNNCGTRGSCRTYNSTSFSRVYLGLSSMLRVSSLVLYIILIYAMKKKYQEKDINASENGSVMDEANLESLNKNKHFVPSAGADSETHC
In short: (§1)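 HEK-TR cells overexpressing hOATP1B1 or hOATP1B3, run in parallel with control HEK-TR cells, seeded at 1 x 10⁵ cells/well one day before. Time-dependent uptake of 1 μM compound in HBSS at 37 °C, quadruplicates. Uptake stopped with ice-cold buffer, cells washed, lysed and quantified by LC-MS/MS. Uptake ratio calculated against the control cells.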

[3] = biological target: T2, Solute carrier organic anion transporter family member 1B3 (Homo sapiens, UniProt Q9NPD5); experiment: Substrate activity at human OATP1B3 expressed in HEK293 cells assessed as increase in compound uptake at 1 uM LC-MS/MS analysis; format: ADME, cell-based; conditions: hek293, 1 µM, TDE = time-dependent effect; in short: as §1
T2 sequence (Q9NPD5 whole entry): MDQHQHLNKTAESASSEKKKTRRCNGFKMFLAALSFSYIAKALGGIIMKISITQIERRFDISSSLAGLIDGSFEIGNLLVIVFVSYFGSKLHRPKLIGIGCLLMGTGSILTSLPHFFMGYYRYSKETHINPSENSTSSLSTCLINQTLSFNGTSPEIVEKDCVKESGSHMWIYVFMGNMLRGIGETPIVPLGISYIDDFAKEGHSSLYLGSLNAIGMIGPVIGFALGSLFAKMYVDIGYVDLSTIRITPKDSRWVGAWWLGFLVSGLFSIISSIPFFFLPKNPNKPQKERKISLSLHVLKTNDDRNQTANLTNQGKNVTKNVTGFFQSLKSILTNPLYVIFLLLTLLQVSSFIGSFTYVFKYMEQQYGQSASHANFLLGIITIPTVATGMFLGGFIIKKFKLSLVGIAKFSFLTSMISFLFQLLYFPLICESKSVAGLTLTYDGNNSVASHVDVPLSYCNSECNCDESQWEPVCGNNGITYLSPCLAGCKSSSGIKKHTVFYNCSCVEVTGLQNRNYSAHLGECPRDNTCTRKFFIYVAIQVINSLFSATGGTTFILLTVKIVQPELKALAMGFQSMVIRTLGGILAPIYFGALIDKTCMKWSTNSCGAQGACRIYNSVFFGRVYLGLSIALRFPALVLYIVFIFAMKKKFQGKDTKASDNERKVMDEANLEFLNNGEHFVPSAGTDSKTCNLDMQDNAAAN

[4] = system: Mus musculus; experiment: Suppression of blood glucose concentration in GLP1(9-36)NH2-treated ob/ob C57Bl/6J mouse model of T2DM at 30 mg/kg, po dosed 1 hrs before test and treated with 60 mg/kg, po OATP/MRP2 inhibitor rifampicin 2.5 hrs prior to oral glucose-tolerance test; format: functional, organism-based
In short: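 Male ob/ob mice aged 10–11 weeks, n=7, randomised on blood glucose and fasted overnight. Rifampicin 60 mg/kg p.o. 2.5 h before the oGTT, compound 30 mg/kg p.o. 1 h before, GLP1(9-36)NH2 i.p. 15 min before, each given as indicated. Glucose 2 g/kg orally. Tail-vein glucose by glucometer at 0, 15, 30, 60 and 90 min.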

[5] = Solubility in pH 7.4 buffer; format: physicochemical
[6] = Chemical stability in presence of GSH; format: physicochemical
[7] = AUClast in C57Bl6 mouse at 10 mg/kg, po administered as single dose measured up to 24 hrs ESI-LC/MS-MS analysis; format: ADME, organism-based; design: dose 10 mg/kg, time < 24 hr, route oral; conditions: in vivo
In short: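 Single dose of compound: 3 mg/kg i.v. in solution (75% water : 25% of 75% Glycoferol/25% Cremophor) or 10 mg/kg p.o. as wet-milled suspension (0.6% methylcellulose, 0.5% Tween 80 in water); male Wistar rats n=3 per route, female C57Bl6 mice n=24 per route. Plasma sampled 0.25–24 h (p.o.), 0.083–24 h (i.v.); heparinized plasma, acetonitrile precipitation, ESI-LC/MS-MS (LOQ 1 ng/mL rat, 5 ng/mL mouse); noncompartmental analysis, linear trapezoidal.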

[8] = AUClast in Wistar rat at 10 mg/kg, po administered as single dose treated 2 hrs after dosing with 40 mg/kg, po OATP/MRP2 inhibitor rifampicin and measured up to 24 hrs ESI-LC/MS-MS analysis; format: ADME, organism-based; design: dose 10 mg/kg, time < 24 hr, route oral; conditions: in vivo
In short: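 Male Wistar rats (n=3 per route) pretreated orally with rifampicin 40 mg/kg (0.6% methylcellulose, 0.5% Tween 80 in water) 2 h before compound, given 3 mg/kg i.v. in Glycoferol/Cremophor-water solution or 10 mg/kg p.o. wet-milled suspension. Plasma sampled up to 24 h; ESI-LC/MS-MS after acetonitrile precipitation (LOQ 1 ng/mL); noncompartmental analysis.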

[9] = organism: Rattus norvegicus; experiment: Improvement in GLP1(9-36)NH2-mediated glucose-stimulated insulin secretion in dispersed rat pancreatic islets at <10 uM incubated for 2 hrs by ELISA; format: functional
In short: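 Dispersed rat islets pre-incubated 1 h in Krebs-Ringer (5.6 mM glucose), then 2 h at 37 °C at 15 mM glucose with GLP1(9-36)NH2 1, 10 or 100 nM ± compound 1 µM, DMSO vehicle. Supernatant insulin measured by HTRF-based ELISA, expressed as % of total insulin and n-fold vs respective control; N≥9 per condition.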

| Structure (SMILES) | inhibition [1] | Activity [2] | Activity [3] | Activity [4] | solubility [5] [µM] | Stability [6] [%] | AUC(0-t) at 24 h [7] [ng·h/mL] | AUC(0-t) at 24 h [8] [ng·h/mL] | Activity [9] |
| --- | --- | --- | --- | --- | --- | --- | --- | --- | --- |
| CC(C)(C)OC(=O)n1c2c(c3ccccc31)C[C@H]1C(=O)N3C[C@@H](CC(=O)O)C[C@H]3[C@@H]2N1C(=O)CC1CCC(F)(F)CC1 | inactive | Tde | Tde | Active | > 853 | 100 | 109 | 7340 | – |
| CC(O)CCN1C[C@H]2c3c(c4ccccc4n3C(=O)OC(C)(C)C)C[C@@H](C1=O)N2C(=O)CC1CCC(F)(F)CC1 (some centres undefined) | – | – | – | – | – | – | – | – | Active |
